Columns and labels:
[1] = Half life in pH 6.8 phosphate buffer at 5 mM by HPLC analysis; assay type: physicochemical
Summary of the method: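 Compound at 5 mM in 0.1 M HCl, pH 4.5 acetate buffer, pH 5.8/6.8/7.2 phosphate buffers, SGF (pH 1.2) and SIF (pH 6.8), prepared per Chinese Pharmacopoeia. Samples taken at 0-20 h and analyzed by HPLC-UV. k = 2.303×slope of log C versus time; t1/2 = 0.693/k.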

[2] = Half life in Sprague-Dawley rat liver homogenates at 5 mM by HPLC analysis; assay type: ADME, tissue-based
Summary of the method: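 Jejunum and liver homogenates from male SD rats in pH 7.4 PBS, adjusted to 200 µg/mL protein, and rat plasma. Each incubated with compound at 5 mM at 37 °C.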

[3] = biological target: T1, Solute carrier family 22 member 3 (Homo sapiens, UniProt O75751); assay: Substrate activity at OCT3 in human Caco2 cells assessed as protein-mediated drug uptake at 0.5 mM measured after 10 mins in absence of OCT1 substrate metformin by UPLC-MS/MS analysis; assay type: ADME, cell-based; conditions: caco-2, 10 min, 500 µM
T1 sequence (O75751 whole entry): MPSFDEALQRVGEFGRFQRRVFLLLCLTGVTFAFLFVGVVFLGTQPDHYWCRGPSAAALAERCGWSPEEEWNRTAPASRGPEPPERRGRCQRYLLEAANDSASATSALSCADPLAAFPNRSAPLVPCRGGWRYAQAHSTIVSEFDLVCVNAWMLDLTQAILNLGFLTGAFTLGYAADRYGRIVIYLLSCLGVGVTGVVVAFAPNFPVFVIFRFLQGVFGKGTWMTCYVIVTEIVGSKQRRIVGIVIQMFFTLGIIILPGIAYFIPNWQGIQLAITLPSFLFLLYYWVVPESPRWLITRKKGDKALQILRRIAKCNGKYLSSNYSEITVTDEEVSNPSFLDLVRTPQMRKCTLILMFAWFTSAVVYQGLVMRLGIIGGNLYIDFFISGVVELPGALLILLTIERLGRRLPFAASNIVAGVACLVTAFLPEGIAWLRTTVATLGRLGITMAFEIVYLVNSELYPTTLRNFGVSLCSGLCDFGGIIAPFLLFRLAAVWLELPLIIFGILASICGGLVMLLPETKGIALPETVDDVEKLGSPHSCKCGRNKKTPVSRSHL
Summary of the method: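 Caco-2 cells in 24-well plates took up 0.5 mM compound for 10 min at 37 °C, with or without 50 mM captopril ([…]) or metformin (OCT1-3 substrate). Cells were washed in ice-cold PBS and homogenised in water; lysate protein was measured and drug assayed by UPLC-MS/MS. n=3.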

[4] = biological target: T2, Solute carrier family 15 member 1 (Homo sapiens, UniProt P46059); assay: Substrate activity at PEPT1 in human Caco2 cells assessed as inhibition of Gly-Sar uptake measured after 10 mins by UPLC-MS/MS analysis; assay type: cell-based
T2 sequence (P46059 whole entry): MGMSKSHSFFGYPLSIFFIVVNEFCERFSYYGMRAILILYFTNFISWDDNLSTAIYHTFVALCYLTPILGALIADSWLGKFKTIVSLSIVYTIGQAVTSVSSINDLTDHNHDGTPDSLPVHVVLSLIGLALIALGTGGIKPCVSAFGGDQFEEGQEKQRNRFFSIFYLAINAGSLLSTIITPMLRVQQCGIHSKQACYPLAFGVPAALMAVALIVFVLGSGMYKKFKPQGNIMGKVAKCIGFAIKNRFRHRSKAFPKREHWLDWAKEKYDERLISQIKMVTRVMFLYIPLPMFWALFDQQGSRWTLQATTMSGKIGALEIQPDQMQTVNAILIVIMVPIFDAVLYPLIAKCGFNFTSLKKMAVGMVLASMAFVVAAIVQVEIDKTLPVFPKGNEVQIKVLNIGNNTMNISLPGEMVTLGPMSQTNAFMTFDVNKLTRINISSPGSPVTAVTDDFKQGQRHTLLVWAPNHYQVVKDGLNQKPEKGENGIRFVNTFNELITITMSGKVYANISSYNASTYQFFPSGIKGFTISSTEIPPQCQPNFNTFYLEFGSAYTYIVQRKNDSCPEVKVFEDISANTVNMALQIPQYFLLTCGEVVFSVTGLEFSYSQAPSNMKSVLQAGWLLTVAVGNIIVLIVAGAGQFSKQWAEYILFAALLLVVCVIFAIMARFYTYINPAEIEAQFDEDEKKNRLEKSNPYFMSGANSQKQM
Summary of the method: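 Caco-2 cells with 0.5 mM Gly-Sar probe substrate and competitor at 0.5–50 mM. IC50 by nonlinear fitting; n=3.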

[5] = test system: Rattus norvegicus; assay: Anti-hepatitis activity in ANIT-induced po dosed Sprague-Dawley rat model of cholestasis assessed as reduction in serum total bilirubin level administered 30 mins prior to ANIT challenge and subsequent dosing at 8, 22, 32, and 46 hrs post ANIT challenge and measured 48 hrs post ANIT challenge; assay type: functional, organism-based
Summary of the method: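 Male SD rats, 6 weeks old, fasted 12 h, 6 per group. Cholestasis induced by ANIT 50 mg/kg ip in olive oil. Test agents were given in water; UDCA 100 mg/kg was given orally in CMC-Na. Dosing at 30 min before and 8, 22, 32 and 46 h after ANIT. Serum taken from the abdominal aorta under chloral hydrate anesthesia at 48 h; total bilirubin measured with an assay kit.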

[6] = biological target: T3, Solute carrier organic anion transporter family member 2B1 (Homo sapiens, UniProt O94956); assay: Substrate activity at OATPB in human Caco2 cells assessed as protein-mediated drug uptake at 0.5 mM measured after 10 mins in absence of OATPB substrate captopril by UPLC-MS/MS analysis; conditions: caco-2, 10 min, 500 µM
T3 sequence (O94956 whole entry): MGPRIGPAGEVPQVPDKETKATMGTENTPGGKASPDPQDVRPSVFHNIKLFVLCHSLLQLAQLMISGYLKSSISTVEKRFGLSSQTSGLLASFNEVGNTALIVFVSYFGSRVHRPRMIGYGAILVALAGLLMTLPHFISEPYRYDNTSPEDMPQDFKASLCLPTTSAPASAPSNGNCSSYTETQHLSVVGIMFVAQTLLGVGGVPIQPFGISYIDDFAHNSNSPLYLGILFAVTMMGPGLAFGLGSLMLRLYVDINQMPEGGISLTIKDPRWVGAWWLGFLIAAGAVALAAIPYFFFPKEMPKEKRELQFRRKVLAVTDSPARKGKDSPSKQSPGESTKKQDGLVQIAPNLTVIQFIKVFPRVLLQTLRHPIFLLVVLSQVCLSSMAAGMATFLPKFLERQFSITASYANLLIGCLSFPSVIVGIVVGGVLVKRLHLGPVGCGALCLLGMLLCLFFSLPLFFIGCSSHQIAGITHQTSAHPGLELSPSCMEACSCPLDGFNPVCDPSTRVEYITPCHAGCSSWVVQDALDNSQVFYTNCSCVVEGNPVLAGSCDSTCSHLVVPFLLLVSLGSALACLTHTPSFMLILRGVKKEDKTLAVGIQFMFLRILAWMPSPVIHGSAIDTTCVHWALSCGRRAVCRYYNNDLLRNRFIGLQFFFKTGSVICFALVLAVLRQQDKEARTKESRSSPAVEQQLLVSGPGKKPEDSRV

| half-life at 5000 µM [1] | half-life at 5000 µM [2] | Drug uptake [3] | IC50 [4] | Drug uptake [6] | SMILES | Activity [5] |
| --- | --- | --- | --- | --- | --- | --- |
| 7.7 h | 0.86 h | Not Active | 2.9 mM | Not Active | CC(C)[C@H](N)C(=O)OC[C@@H]1NC(=O)[C@@H]2C[C@@H](O)CN2C1=O | Dose-dependent effect |
| > 20 h | > 20 h | Not Active | 18.2 mM | Not Active | O=C1N[C@@H](CO)C(=O)N2C[C@H](O)C[C@@H]12 | Dose-dependent effect |

— ChEMBL document CHEMBL4373712, “Bioactivatable Pseudotripeptidization of Cyclic Dipeptides To Increase the Affinity toward Oligopeptide Transporter 1 for Enhanced Oral Absorption: An Application to Cyclo(l-Hyp-l-Ser) (JBP485)” (J Med Chem, 2019)
